# Measured values published in ChEMBL document CHEMBL1629539, “Configuration of the 5'-methyl group modulates the biophysical and biological properties of locked nucleic acid (LNA) oligonucleotides” (J Med Chem, 2010).
# Calls of active or inactive are those of the source. The rule behind the calls is not given here.
# Experiments:
# Mus musculus [1] = test: Toxicity in BALB/c mouse assessed as increase in spleen weight at 4.5 mg/kg, ip administered twice weekly for 3 weeks measured after 72 hrs post last dose; assay type: organism-based; parameters: dose 4.5 mg/kg, route intraperitoneal; conditions: in vivo
# Outline: (§1)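 Balb-c mice (n = 4/group) dosed ip twice a week for 3 weeks at 0.5, 1.5, 4.5 and 15 mg/kg of PTEN-targeting 14-mer phosphorothioate gapmer. Sacrifice 72 h after last dose. Liver PTEN mRNA by quantitative RT-PCR as % versus saline, with ED50 derived from dose-response. Plasma ALT (IU/L) recorded. Spleen weight given as fold increase over saline group.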
# Mus musculus [2] = test: Hepatoprotective activity in BALB/c mouse assessed as at 23 mg/kg, ip assessed as reduction of plasma alanine amino transferase levels after 72 hrs post dose; assay type: functional, organism-based; parameters: dose 23 mg/kg
# Outline: (§2)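 Balb-c mice, 4 per group, one ip dose at 23 or 46 mg/kg of 14-mer fully phosphorothioate gapmer ASO targeting PTEN. Sacrifice 72 h after dosing. Liver PTEN mRNA quantified by quantitative RT-PCR, expressed as % down-regulation versus saline-treated animals. Plasma ALT (IU/L) measured after sacrifice.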
# Mus musculus [3] = test: Toxicity in BALB/c mouse assessed as increase in spleen weight at 1.5 mg/kg, ip administered twice weekly for 3 weeks measured after 72 hrs post last dose; assay type: organism-based; parameters: dose 1.5 mg/kg, route intraperitoneal; conditions: in vivo; outline: as §1
# Mus musculus [4] = test: Hepatoprotective activity in BALB/c mouse assessed as at 46 mg/kg, ip assessed as reduction of plasma alanine amino transferase levels after 72 hrs post dose; assay type: functional, organism-based; parameters: dose 46 mg/kg; outline: as §2
# Mus musculus [5] = test: Hepatoprotective activity in BALB/c mouse assessed as reduction of plasma alanine amino transferase levels at 15 mg/kg, ip administered twice weekly for 3 weeks measured after 72 hrs post last dose; assay type: functional, organism-based; parameters: dose 15 mg/kg; outline: as §1
# Mus musculus [6] = test: Reduction in PTEN mRNA expression in ip dosed BALB/c mouse liver administered twice weekly for 3 weeks measured after 72 hrs post last dose; assay type: functional; outline: as §1
# Mus musculus [7] = test: Reduction in PTEN mRNA expression in BALB/c mouse liver at 46 mg/kg, ip measured 72 hrs post dose by Rt-PCR; assay type: functional, organism-based; parameters: dose 46 mg/kg; outline: as §2
# Mus musculus [8] = test: Reduction in PTEN mRNA expression in BALB/c mouse liver at 23 mg/kg, ip measured 72 hrs post dose by Rt-PCR; assay type: functional, organism-based; parameters: dose 23 mg/kg; outline: as §2
# [9] = system: snake venom phosphodiesterase; test: Chemical stability in presence of snake venom phosphodiesterase assessed as half life; assay type: physicochemical
# Mus musculus [10] = test: Hepatotoxicity in BALB/c mouse liver at 60 mg/kg, ip administered as single dose measured 72 hrs post dose
# Mus musculus [11] = test: Reduction in PTEN mRNA expression in BALB/c mouse liver at 12 mg/kg, ip administered as single dose measured 72 hrs post dose; assay type: functional
# Outline: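 Single ip injection at 12 or 60 mg/kg of phosphorothioate gapmer (14-base deoxy gap, two modified nucleotides per wing) against PTEN in Balb-c mice, n = 4/group. After sacrifice, liver PTEN mRNA reported as % down-regulation versus saline controls, and plasma ALT (IU/L) measured as the liver toxicity read-out.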
compound,measurement,setting,value
Cc1cn([C@@H]2O[C@@]3(COP(O)(=S)O[C@H]4[C@H]5OC[C@]4(COP(O)(=S)O[C@H]4[C@H]6OC[C@]4(COP(O)(=S)O[C@H]4[C@H]7OC[C@]4(COP(O)(=S)O[C@H]4[C@H]8OC[C@]4(COP(O)(=S)O[C@H]4[C@H]9OC[C@]4(COP(O)(=S)O[C@H]4[C@H]%10OC[C@]4(COP(O)(=S)O[C@H]4[C@H]%11OC[C@]4([C@H](C)O)O[C@H]%11n4ccc(=O)[nH]c4=O)O[C@H]%10n4ccc(N)nc4=O)O[C@H]9n4cnc9c(N)ncnc94)O[C@H]8n4cc(C)c(=O)[nH]c4=O)O[C@H]7n4cnc7nc(N)[nH]c(=O)c74)O[C@H]6n4cnc6nc(N)[nH]c(=O)c64)O[C@H]5N4CCC(N)=NC4=O)CO[C@@H]2[C@@H]3OP(O)(=S)OC[C@@]23CO[C@@H]([C@H](n4cnc5nc(N)[nH]c(=O)c54)O2)[C@@H]3OP(O)(=S)OC[C@@]23CO[C@@H]([C@H](n4ccc(N)nc4=O)O2)[C@@H]3OP(O)(=S)OC[C@@]23CO[C@@H]([C@H](n4cnc5c(N)ncnc54)O2)[C@@H]3OP(O)(=S)OC[C@@]23CO[C@@H]([C@H](n4cnc5nc(N)[nH]c(=O)c54)O2)[C@@H]3OP(O)(=S)OC[C@@]23CO[C@@H]([C@H](n4ccc(N)nc4=O)O2)[C@@H]3OP(O)(=S)OC[C@@]23CO[C@@H]([C@H](n4ccc(=O)[nH]c4=O)O2)[C@@H]3O)c(=O)[nH]c1=O (stereo not given in full),Activity,Mus musculus [1],Non-toxic
same,Activity,Mus musculus [2],Active
same,Activity,Mus musculus [3],Non-toxic
same,Activity,Mus musculus [4],Active
same,Activity,Mus musculus [5],Active
same,ED50,Mus musculus [6],6 mg/kg
same,inhibition,Mus musculus [6],Dose-dependent effect
same,inhibition,Mus musculus [7],Active
same,inhibition,Mus musculus [8],inactive
Cc1cn([C@H]2C[C@H](OP(=O)(O)OC[C@H]3O[C@@H](n4cc(C)c(=O)[nH]c4=O)C[C@@H]3OP(=O)(O)OC[C@H]3O[C@@H](n4cc(C)c(=O)[nH]c4=O)C[C@@H]3OP(=O)(O)OC[C@H]3O[C@@H](n4cc(C)c(=O)[nH]c4=O)C[C@@H]3OP(=O)(O)OC[C@H]3O[C@@H](n4cc(C)c(=O)[nH]c4=O)C[C@@H]3OP(=O)(O)OC[C@H]3O[C@@H](n4cc(C)c(=O)[nH]c4=O)C[C@@H]3OP(=O)(O)OC[C@H]3O[C@@H](n4cc(C)c(=O)[nH]c4=O)C[C@@H]3OP(=O)(O)OC[C@H]3O[C@@H](n4cc(C)c(=O)[nH]c4=O)C[C@@H]3OP(=O)(O)OC[C@H]3O[C@@H](n4cc(C)c(=O)[nH]c4=O)C[C@@H]3OP(=O)(O)OC[C@H]3O[C@@H](n4cc(C)c(=O)[nH]c4=O)C[C@@H]3OP(=O)(O)OC[C@@]34CO[C@@H]([C@H](n5ccc(=O)[nH]c5=O)O3)[C@@H]4OP(=O)(O)O[C@H](C)[C@@]34CO[C@@H]([C@H](n5ccc(=O)[nH]c5=O)O3)[C@@H]4O)[C@@H](CO)O2)c(=O)[nH]c1=O,half-life,[9],3.5 h
Cc1cn([C@@H]2O[C@@]3(CO)CO[C@@H]2[C@@H]3OP(O)(=S)OC[C@@]23CO[C@@H]([C@H](n4cc(C)c(=O)[nH]c4=O)O2)[C@@H]3OP(O)(=S)OC[C@@]23CO[C@@H]([C@H](n4cnc5c(=O)[nH]c(N)nc54)O2)[C@@H]3OP(O)(=S)OC[C@@]23CO[C@@H]([C@H](n4ccc(N)nc4=O)O2)[C@@H]3OP(O)(=S)OC[C@@]23CO[C@@H]([C@H](n4cc(C)c(=O)[nH]c4=O)O2)[C@@H]3OP(O)(=S)OC[C@@]23CO[C@@H]([C@H](n4cnc5ncnc(N)c54)O2)[C@@H]3OP(O)(=S)OC[C@@]23CO[C@@H]([C@H]([n+]4c[nH]c5nc(N)[nH]c(=O)c54)O2)[C@@H]3OP(O)(=S)OC[C@@]23CO[C@@H]([C@H](n4ccc(N)nc4=O)O2)[C@@H]3OP(O)(=S)OC[C@@]23CO[C@@H]([C@H](n4ccc(N)nc4=O)O2)[C@@H]3OP(O)(=S)OC[C@@]23CO[C@@H]([C@H](n4cc(C)c(=O)[nH]c4=O)O2)[C@@H]3OP(O)(=S)OC[C@@]23CO[C@@H]([C@H](n4ccc(N)nc4=O)O2)[C@@H]3OP(O)(=S)OC[C@@]23CO[C@@H]([C@H](n4cc(C)c(=O)[nH]c4=O)O2)[C@@H]3OP(O)(=S)OC[C@@]23CO[C@@H]([C@H]([n+]4c[nH]c5nc(N)[nH]c(=O)c54)O2)[C@@H]3OP(O)(=S)OC[C@@]23CO[C@@H]([C@H]([n+]4c[nH]c5nc(N)[nH]c(=O)c54)O2)[C@@H]3OP(O)(=S)OC[C@@]23CO[C@@H]([C@H](n4cnc5ncnc(N)c54)O2)[C@@H]3OP(O)(=S)OC[C@@]23CO[C@@H]([C@H](n4cc(C)c(=O)[nH]c4=O)O2)[C@@H]3OP(O)(=S)OC[C@@]23CO[C@@H]([C@H](n4cc(C)c(=O)[nH]c4=O)O2)[C@@H]3OP(O)(=S)OC[C@@]23CO[C@@H]([C@H](n4cc(C)c(=O)[nH]c4=O)O2)[C@@H]3O)c(=O)nc1N (stereo not given in full),Activity,Mus musculus [10],Toxic
same,inhibition in vivo at 12 mg/kg,Mus musculus [11]; route intraperitoneal,90%
Cc1cn([C@H]2C[C@H](OP(=O)(O)OC[C@H]3O[C@@H](n4cc(C)c(=O)[nH]c4=O)C[C@@H]3OP(=O)(O)OC[C@H]3O[C@@H](n4cc(C)c(=O)[nH]c4=O)C[C@@H]3OP(=O)(O)OC[C@H]3O[C@@H](n4cc(C)c(=O)[nH]c4=O)C[C@@H]3OP(=O)(O)OC[C@H]3O[C@@H](n4cc(C)c(=O)[nH]c4=O)C[C@@H]3OP(=O)(O)OC[C@H]3O[C@@H](n4cc(C)c(=O)[nH]c4=O)C[C@@H]3OP(=O)(O)OC[C@H]3O[C@@H](n4cc(C)c(=O)[nH]c4=O)C[C@@H]3OP(=O)(O)OC[C@H]3O[C@@H](n4cc(C)c(=O)[nH]c4=O)C[C@@H]3OP(=O)(O)OC[C@H]3O[C@@H](n4cc(C)c(=O)[nH]c4=O)C[C@@H]3OP(=O)(O)OC[C@H]3O[C@@H](n4cc(C)c(=O)[nH]c4=O)C[C@@H]3OP(=O)(O)OC[C@@]34CO[C@@H]([C@H](n5ccc(=O)[nH]c5=O)O3)[C@@H]4OP(=O)(O)O[C@@H](C)[C@@]34CO[C@@H]([C@H](n5ccc(=O)[nH]c5=O)O3)[C@@H]4O)[C@@H](CO)O2)c(=O)[nH]c1=O,half-life,[9],8.1 h
Cc1cn([C@@H]2O[C@@]3(COP(O)(=S)O[C@H]4[C@H]5OC[C@]4(COP(O)(=S)O[C@H]4[C@H]6OC[C@]4(COP(O)(=S)O[C@H]4[C@H]7OC[C@]4(COP(O)(=S)O[C@H]4[C@H]8OC[C@]4(COP(O)(=S)O[C@H]4[C@H]9OC[C@]4(COP(O)(=S)O[C@H]4[C@H]%10OC[C@]4(COP(O)(=S)O[C@H]4[C@H]%11OC[C@]4(COP(O)(=S)O[C@H]4[C@H]%12OC[C@]4(COP(O)(=S)O[C@H]4[C@H]%13OC[C@]4([C@H](C)O)O[C@H]%13n4ccc(N)nc4=O)O[C@H]%12n4ccc(=O)[nH]c4=O)O[C@H]%11n4cnc%11c(=O)[nH]c(N)nc%114)O[C@H]%10n4ccc(N)nc4=O)O[C@H]9n4cc(C)c(=O)[nH]c4=O)O[C@H]8n4cnc8ncnc(N)c84)O[C@H]7[n+]4c[nH]c7nc(N)[nH]c(=O)c74)O[C@H]6n4ccc(N)nc4=O)O[C@H]5n4ccc(N)nc4=O)CO[C@@H]2[C@@H]3OP(O)(=S)OC[C@@]23CO[C@@H]([C@H](n4ccc(N)nc4=O)O2)[C@@H]3OP(O)(=S)OC[C@@]23CO[C@@H]([C@H](n4cc(C)c(=O)[nH]c4=O)O2)[C@@H]3OP(O)(=S)OC[C@@]23CO[C@@H]([C@H]([n+]4c[nH]c5nc(N)[nH]c(=O)c54)O2)[C@@H]3OP(O)(=S)OC[C@@]23CO[C@@H]([C@H]([n+]4c[nH]c5nc(N)[nH]c(=O)c54)O2)[C@@H]3OP(O)(=S)OC[C@@]23CO[C@@H]([C@H](n4cnc5ncnc(N)c54)O2)[C@@H]3OP(O)(=S)OC[C@@]23CO[C@@H]([C@H](n4cc(C)c(=O)[nH]c4=O)O2)[C@@H]3OP(O)(=S)OC[C@@]23CO[C@@H]([C@H](n4ccc(=O)[nH]c4=O)O2)[C@@H]3OP(O)(=S)OC[C@@]23CO[C@@H]([C@H](n4ccc(=O)[nH]c4=O)O2)[C@@H]3O)c(=O)[nH]c1=O (stereo not given in full),inhibition,Mus musculus [11],Active
Cc1cn([C@H]2CC(OP(=O)(O)OC[C@H]3O[C@@H](n4cc(C)c(=O)[nH]c4=O)C[C@@H]3OP(=O)(O)OC[C@H]3O[C@@H](n4cc(C)c(=O)[nH]c4=O)C[C@@H]3OP(=O)(O)OC[C@H]3O[C@@H](n4cc(C)c(=O)[nH]c4=O)C[C@@H]3OP(=O)(O)OC[C@H]3O[C@@H](n4cc(C)c(=O)[nH]c4=O)C[C@@H]3OP(=O)(O)OC[C@H]3O[C@@H](n4cc(C)c(=O)[nH]c4=O)C[C@@H]3OP(=O)(O)OC[C@H]3O[C@@H](n4cc(C)c(=O)[nH]c4=O)C[C@@H]3OP(=O)(O)OC[C@H]3O[C@@H](n4cc(C)c(=O)[nH]c4=O)C[C@@H]3OP(=O)(O)OC[C@H]3O[C@@H](n4cc(C)c(=O)[nH]c4=O)C[C@@H]3OP(=O)(O)OC[C@H]3O[C@@H](n4cc(C)c(=O)[nH]c4=O)C[C@@H]3OP(=O)(O)OC[C@@]34CO[C@@H]([C@H](n5ccc(=O)[nH]c5=O)O3)[C@@H]4OP(=O)(O)OC[C@@]34CO[C@@H]([C@H](n5ccc(=O)[nH]c5=O)O3)[C@@H]4O)[C@@H](CO)O2)c(=O)[nH]c1=O (stereo not given in full),half-life,[9],0.0433 h
